Calls of active or inactive are those of the source. The rule behind the calls is not given here.
Key:
[1] = molecular target: T1, Hypoxia inducible factors; HIF-1-alpha, HIF-2-alpha (Homo sapiens, UniProt Q16665+Q99814); experiment: Inhibition of HIF1 transcriptional activity in human LN229 cells expressing VEGF-HRE-V6R and coexpressing luciferase, lac Z gene incubated for 1 hr in normoxia condition followed by 24 hrs in hypoxia condition by reporter gene assay; type: cell-based
Method in brief: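 LN229 glioblastoma cells stably carrying a 6×VEGF-HRE bidirectional luciferase/lacZ reporter, 3 × 10^4 per well, grown 24 h normoxic in DMEM/10% FBS. Compound (serial dilutions in medium, 1% DMSO) added, 1 h normoxia, then 24 h at 1% O2, 37 °C. Lysate luciferase read by luminometer, as percent of untreated hypoxic cells. Triplicates, two independent experiments.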

[2] = Downregulation of HIF1alpha protein level in human LN229 cells expressing VEGF-HRE-V6R at 10 uM incubated for 1 hr in normoxia condition followed by 24 hrs in hypoxia condition by Western blot analysis relative to control; type: functional, cell-based; conditions: LN-229
Method in brief: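 LN229-V6R cells (2 × 10^5 per 35 mm dish) grown 24 h under normoxia. Compounds given at 10 μM in medium with 1% DMSO, 1 h normoxia, then 24 h hypoxia (1% O2) at 37 °C. SDS lysis, 12.5% gel, nitrocellulose, anti-HIF-1α and β-actin blots, ECL. Densitometry as percent of untreated hypoxic control, normalized to β-actin.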

[3] = Aqueous solubility of the compound at pH 7.4; type: physicochemical
[4] = molecular target: T1, Hypoxia inducible factors; HIF-1-alpha, HIF-2-alpha; experiment: Inhibition of HIF1 transcriptional activity in human LN229 cells expressing VEGF-HRE-V6R and coexpressing lac Z gene at 10 uM incubated for 1 hr in normoxia condition followed by 24 hrs in hypoxia condition by luciferase reporter gene assay relative to control; values are per cent of control

Row | Structure (SMILES) | IC50 [1] [µM] | inhibition [1] | Activity [2] | solubility [3] [mg/mL] | residual activity [4] [%]
1 | CC1(C)C=Cc2cc(CN(c3ccccc3)S(=O)(=O)c3ccccc3)ccc2O1 | 2.7 | Dose-dependent effect |  |  | 
2 | COc1ccc(S(=O)(=O)N(Cc2ccc3c(c2)C=CC(C)(C)O3)c2ccccc2)cc1OC | 1.6 | Dose-dependent effect | inactive | < 0.015 | < 5
3 | CC1(C)C=Cc2cc(CN(c3ccc(F)cc3)S(=O)(=O)c3ccc(F)cc3)ccc2O1 | 6.6 | Dose-dependent effect |  |  | 
4 | CC(C)N(Cc1ccc2c(c1)C=CC(C)(C)O2)S(=O)(=O)c1ccc([N+](=O)[O-])cc1 | 3 | Dose-dependent effect |  |  | 
5 | COc1ccc(S(=O)(=O)N(Cc2ccc3c(c2)C=CC(C)(C)O3)c2ccc(F)cc2)cc1OC | 3.2 | Dose-dependent effect | inactive |  | < 5
6 | CC1(C)C=Cc2cc(CN(c3ccc(F)cc3)S(=O)(=O)c3ccc([N+](=O)[O-])cc3)ccc2O1 | 4.8 | Dose-dependent effect |  |  | 
7 | COc1ccc(S(=O)(=O)N(Cc2ccc3c(c2)C=CC(C)(C)O3)C(C)C)cc1OC | 1.5 | Dose-dependent effect | 30% |  | < 5
8 | CC1(C)C=Cc2cc(CN(c3ccc(F)cc3)S(=O)(=O)c3cc(Cl)ccc3Cl)ccc2O1 | 8 | Dose-dependent effect |  |  | 
9 | CC1(C)C=Cc2cc(CN(c3ccc(F)cc3)S(=O)(=O)c3ccccc3)ccc2O1 | 7.2 | Dose-dependent effect |  |  | 
10 | CC1(C)C=Cc2cc(CN(c3ccccc3)S(=O)(=O)c3cc(Cl)ccc3Cl)ccc2O1 | 3.3 | Dose-dependent effect |  |  | 
11 | CC1(C)C=Cc2cc(CN(c3ccccc3)S(=O)(=O)c3ccc([N+](=O)[O-])cc3)ccc2O1 | 4.2 | Dose-dependent effect |  |  | 
12 | CC(C)N(Cc1ccc2c(c1)C=CC(C)(C)O2)S(=O)(=O)c1ccc(F)cc1 | 3.8 | Dose-dependent effect | inactive |  | 
13 | CC(C)N(Cc1ccc2c(c1)C=CC(C)(C)O2)S(=O)(=O)c1ccccc1 | 2.2 | Dose-dependent effect |  |  | 
14 | CC(C)N(Cc1ccc2c(c1)C=CC(C)(C)O2)S(=O)(=O)c1cc(Cl)ccc1Cl | 16.8 | Dose-dependent effect |  |  | 
15 | CC1(C)C=Cc2cc(CN(c3ccccc3)S(=O)(=O)c3ccc(F)cc3)ccc2O1 | 4.8 | Dose-dependent effect |  |  | 

From ChEMBL document CHEMBL2057132, “Structure-activity relationship of 2,2-dimethyl-2H-chromene based arylsulfonamide analogs of 3,4-dimethoxy-N-[(2,2-dimethyl-2H-chromen-6-yl)methyl]-N-phenylbenzenesulfonamide, a novel small molecule hypoxia inducible factor-1 (HIF-1) pathway inhibitor and anti-cancer agent” (Bioorg Med Chem, 2012)
